# Measurements: ChEMBL document CHEMBL3421632, “Rational design of triazololipopeptides analogs of kisspeptin inducing a long-lasting increase of gonadotropins” (J Med Chem, 2015)
# Active and inactive are the calls of the source. No cut-off for these calls is given here. *1 amine or outer side, *2 acyl side, *3 side chain or, on linkers, in order; H or OH if unused. Where a SMILES comes first, the peptide text is derived from it. Side-chain parts run from the residue outwards. [ ]: non-standard residue; d: D form. The star is where a group is joined. Glyψ(1,4-Tz)Leu = CC(C)C[C@@H](C(=O)[*:2])n1cc(CN[*:1])nn1; X1 = O=C(Cn1cc([C@H](Cc2ccccc2)N[*:1])nn1)[*:2]; γGlu = O=C(O)[C@H](CCC(=O)[*:2])N[*:1]; Palmitoyl = CCCCCCCCCCCCCCCC(=O)*
# Key:
# [1] = biological target: KiSS-1 receptor (Homo sapiens, UniProt Q969F8); experiment: Agonist activity at human wild-type KISS1R expressed in HEK293 cells assessed as induction of intracellular Ca2+ mobilization after 30 mins by Fluo4 NW Ca2+ assay; type: functional, cell-based
# KiSS-1 receptor, sequence (Q969F8 whole entry): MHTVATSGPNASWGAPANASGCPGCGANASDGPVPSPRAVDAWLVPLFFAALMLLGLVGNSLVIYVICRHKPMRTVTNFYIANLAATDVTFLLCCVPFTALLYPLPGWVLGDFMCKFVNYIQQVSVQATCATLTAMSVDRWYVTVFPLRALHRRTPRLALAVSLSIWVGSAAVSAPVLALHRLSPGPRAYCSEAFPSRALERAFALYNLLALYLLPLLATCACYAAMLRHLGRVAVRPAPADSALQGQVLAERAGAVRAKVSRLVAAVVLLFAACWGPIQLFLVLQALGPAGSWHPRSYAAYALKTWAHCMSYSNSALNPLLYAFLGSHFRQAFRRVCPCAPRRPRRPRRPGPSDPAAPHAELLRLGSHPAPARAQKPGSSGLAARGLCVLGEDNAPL
# Summary of the method: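 HEK293 stably expressing HA-tagged wild-type human KISS1R, plated 40 000 cells/well 48 h prior. Loaded with Fluo4 NW dye 30 min at 37 °C plus 30 min at rt. Basal read 5× at 7 s intervals, compound added (final 1 pM–1 μM), Ca2+ followed 7 min. Mean basal subtracted, AUC plotted against concentration, sigmoid fit gives EC50. Nontransfected HEK293 served as control.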
# [2] = test system: Ovis aries; experiment: Increase in FSH level in anoestrus Ile-de-France ewe at 15 nmol, iv by radioimmunoassay; type: functional, organism-based
# Summary of the method: (§1)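 Intact acyclic anoestrous Ile-de-France ewes (3–5 y, 55–70 kg), jugular catheter placed the day before. Single iv bolus. Basal sampled every 10 min for 30 min, then every 10 min for 2 h, every 20 min for 4 h, then hourly. Plasma FSH measured by RIA with Tucker reagents (sensitivity 0.1 ng/mL), AUC computed; mean ± SEM, N = 4–6.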
# [3] = test system: Ovis aries; experiment: Increase in total plasma LH level in anoestrus Ile-de-France ewe at 1 nmol, iv by radioimmunoassay; type: functional
# Summary of the method: (§2)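 Intact acyclic anoestrous Ile-de-France ewes (3–5 y, 55–70 kg), jugular catheter placed the day before. Single iv bolus of 1–15 nmol/ewe. Basal LH taken every 10 min for 30 min, then every 10 min for 2 h, every 20 min for 4 h, then hourly. Plasma LH by RIA (1051-CY-LH standard, sensitivity 0.1 ng/mL). Peak, duration and AUC derived; mean ± SEM, N = 4–6.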
# [4] = test system: Ovis aries; experiment: Increase in peak plasma LH level in anoestrus Ile-de-France ewe at 5 nmol, iv by radioimmunoassay (reference value: 0.2 +/- 0.09 ng/ml); type: functional; summary of the method: as §2
# [5] = biological target: Neuropeptide FF receptor 1 (Homo sapiens, UniProt Q9GZQ6); experiment: Agonist activity at human NPFF1R expressed in CHO cells assessed as effect on forskolin-induced cAMP accumulation after 15 mins by luminescence based assay; type: functional, cell-based
# Neuropeptide FF receptor 1, sequence (Q9GZQ6 whole entry): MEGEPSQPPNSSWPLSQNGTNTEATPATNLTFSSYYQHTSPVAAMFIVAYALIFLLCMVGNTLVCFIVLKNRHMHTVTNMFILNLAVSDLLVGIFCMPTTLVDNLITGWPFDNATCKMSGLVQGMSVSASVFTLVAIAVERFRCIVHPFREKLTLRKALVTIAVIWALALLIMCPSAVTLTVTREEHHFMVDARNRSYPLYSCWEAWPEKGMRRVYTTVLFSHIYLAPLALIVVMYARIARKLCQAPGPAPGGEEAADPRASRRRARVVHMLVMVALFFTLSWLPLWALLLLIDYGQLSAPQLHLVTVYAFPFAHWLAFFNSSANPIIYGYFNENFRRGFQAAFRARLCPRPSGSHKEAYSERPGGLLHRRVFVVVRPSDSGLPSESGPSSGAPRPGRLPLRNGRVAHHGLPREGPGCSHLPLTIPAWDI
# Summary of the method: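 CHO cells stably expressing hNPFF1R (Gαi-coupled), transfected with GloSensor; seeded 30 000 cells/well 24 h before, PBS-washed twice, loaded with GloSensor cAMP reagent 2 h. Compound added, luminescence read 15 min, then 300 nM forskolin + 0.25 mM IBMX added and read a further 120 min. Signal AUC plotted against concentration, sigmoid fit for EC50.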
# [6] = test system: Ovis aries; experiment: Increase in FSH level in anoestrus Ile-de-France ewe at 1 nmol, iv by radioimmunoassay; type: functional, organism-based; summary of the method: as §1
# [7] = test system: Ovis aries; experiment: Increase in maximal amplitude of plasma LH level in anoestrus Ile-de-France ewe at 1 to 15 nmol, iv by radioimmunoassay; type: functional, organism-based; summary of the method: as §2
# [8] = test system: Ovis aries; experiment: Increase in peak plasma LH level in anoestrus Ile-de-France ewe at 1 nmol, iv by radioimmunoassay (reference value: 0.3 +/- 0.09 ng/ml); type: functional; summary of the method: as §2
# [9] = test system: Ovis aries; experiment: Increase in total plasma LH level in anoestrus Ile-de-France ewe at 1 to 15 nmol, iv by radioimmunoassay; type: functional, organism-based; summary of the method: as §2
# [10] = test system: Ovis aries; experiment: Increase in time duration of increase of plasma LH level in anoestrus Ile-de-France ewe at 1 to 15 nmol, iv by radioimmunoassay; type: functional, organism-based; summary of the method: as §2
# [11] = test system: Ovis aries; experiment: Increase in total plasma LH level in anoestrus Ile-de-France ewe at 15 nmol, iv by radioimmunoassay; type: functional; summary of the method: as §2
# [12] = test system: Ovis aries; experiment: Increase in peak plasma LH level in anoestrus Ile-de-France ewe at 15 nmol, iv by radioimmunoassay (reference value: 0.3 +/- 0.15 ng/ml); type: functional; summary of the method: as §2
# [13] = test system: Ovis aries; experiment: Increase in peak plasma LH level in anoestrus Ile-de-France ewe at 5 nmol, iv by radioimmunoassay relative to untreated control; type: functional; summary of the method: as §2
# [14] = test system: Ovis aries; experiment: Increase in time duration of increase of plasma LH level in anoestrus Ile-de-France ewe at 15 nmol, iv by radioimmunoassay; type: functional; summary of the method: as §2
# [15] = species on record: Homo sapiens; experiment: Selectivity index, ratio of EC50 for human NPFF1R to EC50 for human wild-type KISS1R
# [16] = test system: Ovis aries; experiment: Increase in peak plasma LH level in anoestrus Ile-de-France ewe at 15 nmol, iv by radioimmunoassay relative to untreated control; type: functional; summary of the method: as §2
# [17] = test system: Ovis aries; experiment: Increase in FSH level in anoestrus Ile-de-France ewe at 5 nmol, iv by radioimmunoassay; type: functional, organism-based; summary of the method: as §1
# [18] = Stability in Ile-de-France ewe serum assessed as intact compound level at 50 uM incubated for 6 hrs by HPLC method; type: ADME, cell-free, Ovis aries; settings: female, sheep, read-out: Stability
# Summary of the method: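 Ile-de-France ewe serum, stored at −20 °C and preheated 30 min at 39 °C. Peptide at 50 μM final, with L-phenylalaninol internal calibrator, incubated at 39 °C. Proteins precipitated with MeCN and spun; supernatant run on RP-HPLC (2–52% MeCN/0.1% TFA over 5 min, UV 214 nm, plus MS). Intact peak given as % of t = 0 area; five independent experiments.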
compound,measurement,setting,value
CCCCCCCCCCCCCCCC(=O)N[C@@H](CCC(=O)NCCCC[C@H](NC(=O)[C@H](Cc1ccc(O)cc1)NC(C)=O)C(=O)N[C@@H](Cc1c[nH]c2ccccc12)C(=O)N[C@@H](CC(N)=O)C(=O)N[C@@H](CO)C(=O)N[C@@H](Cc1ccccc1)C(=O)NCC(=O)N[C@@H](CC(C)C)C(=O)N[C@@H](CCCNC(=N)N)C(=O)N[C@@H](Cc1ccc(O)cc1)C(N)=O)C(=O)O (Ac-YK([γGlu-Palmitoyl])WNSFGLRY-NH2),EC50,[1],2.9 nM
"CCCCCCCCCCCCCCCC(=O)N[C@@H](CCC(=O)NCCCC[C@H](NC(=O)[C@H](CC(N)=O)NC(=O)[C@H](Cc1ccc(O)cc1)NC(C)=O)C(=O)N[C@@H](CC(N)=O)C(=O)N[C@@H](CO)C(=O)N[C@@H](Cc1ccccc1)C(=O)NCc1cn([C@@H](CC(C)C)C(=O)N[C@@H](CCCNC(=N)N)C(=O)N[C@@H](Cc2ccc(O)cc2)C(N)=O)nn1)C(=O)O (Ac-YNK([γGlu-Palmitoyl])NSF[Glyψ(1,4-Tz)Leu]RY-NH2)",EC50,[1],216 nM
"CCCCCCCCCCCCCCCC(=O)N[C@@H](CCC(=O)NCCCC[C@H](NC(=O)[C@H](Cc1ccc(O)cc1)NC(C)=O)C(=O)N[C@@H](Cc1c[nH]c2ccccc12)C(=O)N[C@@H](CC(N)=O)C(=O)N[C@@H](CO)C(=O)N[C@@H](Cc1ccccc1)C(=O)NCc1cn([C@@H](CC(C)C)C(=O)N[C@@H](CCCNC(=N)N)C(=O)N[C@@H](Cc2ccc(O)cc2)C(N)=O)nn1)C(=O)O (Ac-YK([γGlu-Palmitoyl])WNSF[Glyψ(1,4-Tz)Leu]RY-NH2)",Activity,[2],Active
same,Activity,[3],274 ng·min/mL
same,Activity,[4],5.3 ng/mL
same,EC50,[5],222 nM
same,Activity,[6],inactive
same,Activity,[7],Dose-dependent effect
same,Activity,[8],1.1 ng/mL
same,Activity,[9],Dose-dependent effect
same,Activity,[10],Dose-dependent effect
same,Activity,[11],2400 ng·min/mL
same,Activity,[12],13.3 ng/mL
same,fold change (FC),[13],25
same,EC50,[1],1.6 nM
same,Time,[14],>9 h
same,Ratio EC50,[15],> 100
same,fold change (FC),[16],40
same,Activity,[17],inactive
CC(=O)N[C@@H](Cc1ccc(O)cc1)C(=O)N[C@@H](CC(N)=O)C(=O)N[C@@H](Cc1c[nH]c2ccccc12)C(=O)N[C@@H](CC(N)=O)C(=O)N[C@@H](CO)C(=O)N[C@@H](Cc1ccccc1)c1cn(CC(=O)N[C@@H](CC(C)C)C(=O)N[C@@H](CCCNC(=N)N)C(=O)N[C@@H](Cc2ccc(O)cc2)C(N)=O)nn1 (Ac-YNWNS[X1]LRY-NH2),EC50,[1],0.6 nM
same,"remaining at 6 h, 50 µM",[18],61.4%
CCCCCCCCCCCCCCCC(=O)NCCCC[C@H](NC(=O)[C@H](CC(N)=O)NC(=O)[C@H](Cc1ccc(O)cc1)NC(C)=O)C(=O)N[C@@H](CC(N)=O)C(=O)N[C@@H](CO)C(=O)N[C@@H](Cc1ccccc1)C(=O)NCC(=O)N[C@@H](CC(C)C)C(=O)N[C@@H](CCCNC(=N)N)C(=O)N[C@@H](Cc1ccc(O)cc1)C(N)=O (Ac-YNK(Palmitoyl)NSFGLRY-NH2),EC50,[1],> 500 nM
Ac-K(Ac)NWNSFGLRY-NH2,EC50,[1],0.9 nM
Ac-YK(Ac)WNSFGLRY-NH2,EC50,[1],0.1 nM
CCCCCCCCCCCCCCCC(=O)NCCCC[C@H](NC(=O)[C@H](Cc1ccc(O)cc1)NC(C)=O)C(=O)N[C@@H](Cc1c[nH]c2ccccc12)C(=O)N[C@@H](CC(N)=O)C(=O)N[C@@H](CO)C(=O)N[C@@H](Cc1ccccc1)C(=O)NCC(=O)N[C@@H](CC(C)C)C(=O)N[C@@H](CCCNC(=N)N)C(=O)N[C@@H](Cc1ccc(O)cc1)C(N)=O (Ac-YK(Palmitoyl)WNSFGLRY-NH2),EC50,[1],182 nM
Ac-YNWK(Ac)SFGLRY-NH2,EC50,[1],13.9 nM
